Compounds with a hit are over-represented: about 1.9% of the library has one in this group of screens.
Runt-SMMHC FRET: inhibitors of human RUNX1 Runt domain binding to CBFb-SMMHC. inhibition, % at 20 µM. Cerulean-Runt/Venus-CBFb-SMMHC FRET ratio 530/480, 1 h. 220,000 tested, 0.74% active;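 active = mean inhibition across duplicate retests at 20 µM reaching about 50%, limit read from the data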;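 note: 0% = DMSO wells and 100% = wells with excess untagged CBFb-SMMHC; inhibitors lower the FRET ratio by blocking Runt binding to CBFb-SMMHC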
CaV13 ICDI inh: Primary screen for inhibitors of IQ motif and Ca2+-dependent inactivation inhibitor domain binding in CACNA1D, Förster resonance energy transfer in living cells, … | HEK cells, CFP/YFP FRET ICDI-IQ, plate reader, 10 min; percent FRET-ratio fall versus neutral wells | inhibition, % at 12.3 µM | 340,000 tested, 0.098% active | AID 743397;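 active = mean replicate inhibition of at least 30% and at least 1% of replicates passing that level; inconclusive = only one of the two criteria is met; inactive = neither criterion is met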;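 note: 0% = median of the neutral control wells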
Runt-CBFb FRET: blocks binding of human RUNX1 Runt domain to CBFb; Q01196+Q13951; Cerulean-Runt/Venus-CBFb FRET ratio 530/480, 1 h; inhibition, % at 20 µM; 220,000 tested, 0.46% active; AID 1496;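 active = inhibition over about 50% at 20 µM in the single-dose screen, limit read from the data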;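 note: 0% = DMSO wells and 100% = excess unlabeled CBFb competitor control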
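Measured by: fluorescence energy transfer, 422 nm excitation, 530/480 nm emission; Assay system: Cerulean-Runt domain; Medium: Tris pH 7.5 buffer with BSA; Measure: loss of energy transfer signal; Controls: 5 µM unlabeled CBFb as full-inhibition high control; Incubation: protein complex preformed 1 h, compound exposure 1 h, room temperature, dark.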
HDAC3 inhib: inhibitors of human histone deacetylase 3; inhibition, % at 8.3 µM; recombinant HDAC3, fluorogenic peptide/trypsin coupled, fluorescence; O15379; 320,000 tested, 0.15% active; in the data active = inhibition above about 26%, passing the limit was not always enough; inconclusive = no clear call, values can overlap the other calls
LANA-H2A inh: blocks KSHV LANA binding to histone H2A/H2B; cell-free LANA-H2A/H2B peptide, fluorescence polarization; AID 2629; 320,000 tested, 0.6% active; inhibition, % (no concentration beside the values); in the data active = inhibition mostly above about 10%, no sharp cut-off; inactive = mostly below about 6.7%
Target sequence (Q9QR71 whole entry, looked up): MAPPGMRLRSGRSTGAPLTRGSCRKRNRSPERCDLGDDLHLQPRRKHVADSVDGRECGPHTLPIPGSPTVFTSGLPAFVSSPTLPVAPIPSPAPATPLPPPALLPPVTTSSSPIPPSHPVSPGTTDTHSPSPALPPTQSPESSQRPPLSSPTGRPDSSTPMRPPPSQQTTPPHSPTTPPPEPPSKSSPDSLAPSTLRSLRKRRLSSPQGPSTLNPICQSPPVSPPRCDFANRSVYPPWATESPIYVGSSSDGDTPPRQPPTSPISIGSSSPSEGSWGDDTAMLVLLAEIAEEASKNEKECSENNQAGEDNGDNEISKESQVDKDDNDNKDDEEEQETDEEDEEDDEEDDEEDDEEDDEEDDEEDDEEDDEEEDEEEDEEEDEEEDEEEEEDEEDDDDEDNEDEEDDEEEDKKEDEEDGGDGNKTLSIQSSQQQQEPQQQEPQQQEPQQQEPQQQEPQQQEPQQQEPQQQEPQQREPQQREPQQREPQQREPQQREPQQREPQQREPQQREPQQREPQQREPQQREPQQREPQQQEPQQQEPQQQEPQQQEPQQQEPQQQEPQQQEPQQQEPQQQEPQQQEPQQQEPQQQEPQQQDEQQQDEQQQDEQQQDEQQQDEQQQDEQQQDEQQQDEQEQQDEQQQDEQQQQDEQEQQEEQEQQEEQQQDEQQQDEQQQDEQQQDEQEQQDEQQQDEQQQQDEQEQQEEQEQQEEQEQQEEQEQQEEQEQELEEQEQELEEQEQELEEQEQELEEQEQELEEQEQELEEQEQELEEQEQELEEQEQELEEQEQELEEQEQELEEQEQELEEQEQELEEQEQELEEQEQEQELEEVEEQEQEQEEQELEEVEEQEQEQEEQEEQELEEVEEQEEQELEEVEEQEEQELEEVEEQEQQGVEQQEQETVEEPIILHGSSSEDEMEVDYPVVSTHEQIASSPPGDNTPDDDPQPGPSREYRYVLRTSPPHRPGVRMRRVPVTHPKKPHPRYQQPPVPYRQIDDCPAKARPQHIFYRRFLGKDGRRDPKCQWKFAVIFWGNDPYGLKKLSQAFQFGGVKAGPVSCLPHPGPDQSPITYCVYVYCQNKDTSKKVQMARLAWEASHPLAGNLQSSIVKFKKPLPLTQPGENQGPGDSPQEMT
RanGTP-Impb inh: inhibitors of RanGTP-importin-beta interaction, primary screen, biochemical, FRET, CFP-Ran, YFP-importin-beta, homogeneous. cell-free CFP-Ran/YFP-importin-beta FRET ratio. inhibition, % (test concentration not listed). 300,000 tested, 1.1% active. AID 2216;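 active = more than half of the replicate wells show a fall in the fluorescence ratio signal beyond about 16%, limit read from the data, passing the limit was not always enough; inconclusive = exactly half of the replicate wells pass the set limit; inactive = fewer than half of replicates pass the limit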;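 note: 0% = DMSO wells and 100% = Ran loaded with GDP instead of GTP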
Runt-CBFb TRFRET: disrupts human RUNX1 Runt domain binding to CBFb; shares compounds with Runt-CBFb FRET; 480 tested, 20% active; TR-FRET RUNX1 Runt domain-CBFb binding; inhibition, % at 20 µM; in the data active = inhibition above about 40%
* marks the source's active call; other numbers are inactive results; i = inactive; ? = inconclusive; · = no result given; + = active, no number.

SMILES | Runt-SMMHC FRET | CaV13 ICDI inh | Runt-CBFb FRET | HDAC3 inhib | LANA-H2A inh | RanGTP-Impb inh | Runt-CBFb TRFRET
CCCc1cc(=O)oc2c(CN3CCCC3)c(O)ccc12 | 122.1* | · | 54.3* | -467.0 | 2.8 | 8.9 | -13.3
O=C(CCCN1C(=O)/C(=C/c2cccc(Br)c2)SC1=S)Nc1cccnc1 | -4.5 | 0.5 | 0.0 | 0.1 | 1.7 | -3.5 | ·
CCC1(c2ccccc2)NC(=S)N(c2ccc(C)cc2)N1 (stereo not given) | 9.6 | -1.2 | · | 3.7 | -2.3 | 0.0 | ·
O=[N+]([O-])c1cccnc1Oc1ccc(F)cc1F | -2.3 | -2.9 | -0.6 | 4.2 | 5.5 | 2.9 | ·
COc1ccccc1NS(=O)(=O)c1cc(NC(=O)c2sccc2C)ccc1N1CCCC1 | 23.0 | -5.9 | 51.3* | 2.3 | -1.7 | 0.4 | -119.9
CNCc1ccccc1Sc1cc(O)ccc1O | 43.7 | -3.0 | 51.5* | 2.1 | -0.2 | · | -2.2
CN1C(=O)/C(=C/c2ccc(OCc3ccccc3F)cc2)N(C)C1=S | · | -2.2 | · | 4.3 | 3.3 | -3.5 | ·
c1cc(N2CCCCC2)nc(N2CCCCC2)n1 | · | -5.1 | · | · | · | · | ·
Cc1onc(-c2ccccc2)c1C(=O)NC(=S)Nc1sc2c(c1C#N)CCCC2 | 37.0 | 2.3 | 50.8* | -11.7 | 2.7 | 0.2 | 10.1
Cc1cc(C(=O)N/N=C2\CC(=O)CC(C)(C)C2)c2ccccc2n1 | -3.4 | -18.6 | -2.7 | -2.8 | 2.9 | -2.4 | ·
Cc1sc2ncnc(N3CCC(C(=O)Nc4nc(-c5cccs5)cs4)CC3)c2c1C | · | -14.6 | · | -2.3 | 1.8 | 2.0 | ·
NS(=O)(=O)c1ccc(CCNc2nc3c(-c4cccc(F)c4)nnn3c3ccccc23)cc1 | -37.7 | -5.3 | -24.1 | -21.6 | 4.7 | 6.0 | ·
O=C(Cc1ccc(Cl)cc1)Nc1cc(S(=O)(=O)N2CCOCC2)ccc1N1CCCC1 | -4.3 | -5.7 | -4.0 | 9.0 | -2.4 | 2.2 | ·
O=C(O)C1OC(Oc2cc3oc(-c4ccccc4)cc(=O)c3c(O)c2O)C(O)C(O)C1O (stereo not given) | 37.4 | 1.6 | 55.8* | 1.1 | 5.1 | 1.0 | 8.8
CCn1c(C)c(C(C)=O)c(N2CCN(c3ccccn3)CC2)nc1=S | 99.9* | -7.8 | 51.8* | ? | 1.4 | 45.3* | -4.2
CCOC(=O)c1cccc(NC(=O)CCc2nc(-c3ccc(C)cc3)no2)c1 | -3.9 | -2.3 | -4.9 | 10.5 | -2.8 | -0.3 | ·
C1CN(CC23CC4CC(CC(C4)C2)C3)CCO1 | -3.0 | · | -2.8 | -5.3 | 0.7 | -1.0 | ·
CCOC(=O)C1=C(CNCCc2ccc(Cl)cc2)NC(=O)NC1c1ccc2c(c1)OCO2 (stereo not given) | 0.7 | -0.3 | 65.3* | 14.2 | 0.8 | -5.3 | 6.8
Cc1c(Cc2ccccc2)sc(/N=C/c2c(O)ccc3ccccc23)c1C(N)=O | 63.1* | · | 104.8* | -18.7 | -4.0 | 119.9* | 28.8
CCOC(=O)N1CCN(c2cc(=O)n(-c3ccc(OC)cc3)c(=O)[nH]2)CC1 | -0.8 | -7.1 | -0.6 | 5.1 | 0.7 | · | ·
COc1ccc(/C=N/NC(=O)c2cc(O)c(O)c(O)c2)cc1Cn1cc([N+](=O)[O-])cn1 | 48.7 | -20.9 | 53.8* | · | · | 8.5 | -5.1
c1cc2c(cc1-c1csc(NNC3=NCCCCC3)n1)OCCO2 | 70.9* | -5.5 | 60.3* | 16.2 | 3.3 | -2.0 | 35.1
CCOc1ccc2[nH]c(C)c(CN3CCOCC3)c(=O)c2c1 | 1.8 | -8.5 | -1.5 | -8.9 | -0.1 | 6.0 | ·
CCOC(=O)c1ccc(N2C(=O)c3n[nH]c(-c4ccco4)c3C2c2ccc([N+](=O)[O-])cc2)cc1 (stereo not given) | 8.3 | -2.1 | 68.0* | 13.9 | 1.2 | 6.6 | 29.6
Cc1ccnc(NC(=O)c2ccc(Cl)c(NC(=O)C(C)Oc3ccccc3)c2)c1 (stereo not given) | 3.2 | 3.0 | -2.2 | 1.7 | -2.5 | 5.0 | ·
SMILES | Runt-SMMHC FRET | CaV13 ICDI inh | Runt-CBFb FRET | HDAC3 inhib | LANA-H2A inh | RanGTP-Impb inh | Runt-CBFb TRFRET
Cc1cccc(Oc2nc3ccccn3c(=O)c2/C=C(\C#N)C(=O)NC2CCS(=O)(=O)C2)c1C (stereo not given) | · | -5.5 | · | -29.1 | 3.7 | 11.7 | ·
C=CCN1C(=O)/C(=C2/Sc3ccc(OC)cc3N2C)SC1=NCc1ccccc1 | 36.6 | -6.9 | 51.2* | -1.2 | 2.0 | 1.1 | 10.5
Cc1c(C)c2cc(Cl)c(O)c(CN3CCCC(C)C3)c2oc1=O (stereo not given) | 139.4* | -5.1 | 83.6* | -262.1 | 3.9 | ? | 32.6
CCOC(=O)c1sc(Nc2ccccc2)nc1C | -0.8 | -1.5 | -3.6 | 6.7 | -1.1 | -1.4 | ·
OCCNc1nc2ccccc2nc1NCCO | 4.2 | -19.2 | 1.3 | -17.5 | -0.6 | 3.5 | ·
COC(=O)C1=CN(Cc2ccc(OC)cc2)C=C(C(=O)OC)C1c1cc(OC)c(OC)c(OC)c1 | · | · | · | -30.4 | -3.0 | 12.6 | ·
Cc1cccc(OCC(=O)O/N=C(\N)c2ccc(Br)cc2)c1 | 1.5 | -5.8 | 0.1 | -3.1 | -3.8 | -2.1 | ·
Oc1c(CN2CCOCC2)cc(COCc2ccccc2)c2cccnc12 | -3.6 | -3.5 | -4.2 | 12.3 | -0.3 | 4.0 | ·
O=C(O)c1cc(N2N=C(C(F)(F)F)/C(=C/C=C/c3ccco3)C2=O)ccc1Cl | 39.3 | -6.7 | 52.8* | · | · | · | 92.1*
CCOC(=O)c1sc(Nc2nc3c(F)cccc3s2)cc1C | 148.1* | -5.1 | 97.9* | -2.1 | -2.0 | 10.1 | -3.9
COc1ccccc1NS(=O)(=O)c1cc(NC(=O)c2cccs2)ccc1N1CCCC1 | 27.7 | -15.2 | 50.0* | -7.8 | -4.0 | -1.9 | 7.3
COC(=O)CSc1nnc(-c2sc3cc(OC)ccc3c2Cl)n1C | 1.7 | -0.9 | 3.8 | 0.4 | -1.8 | -0.2 | ·
CNC(=O)/C(C#N)=C/c1c(N(Cc2ccccc2)Cc2ccccc2)nc2c(C)cccn2c1=O | 115.1* | -4.1 | 62.4* | -1.7 | 0.6 | 1.2 | -14.2
Cc1nn(C)cc1C(C)NC(=O)c1cc(COc2c(F)cccc2F)on1 (stereo not given) | -0.6 | -5.9 | 0.2 | -0.6 | -3.4 | 1.4 | ·
Cc1cc(=O)oc2c(CN3CCCCC3)c(O)c(Cl)cc12 | 134.5* | -4.4 | 62.1* | -422.3 | 0.8 | 8.8 | -6.2
O=C(CC1SC(N2CCCCC2)=NC1=O)Nc1ccc(C(=O)NCc2ccccc2)cc1 (stereo not given) | · | -2.4 | · | 7.0 | 0.6 | · | ·
CN1CCc2cccc3c2[C@@H]1Cc1ccc(O)c(O)c1-3 | · | · | 86.2* | · | + | · | 68.3*
N#Cc1c(N)nc2c(c1-c1ccc(Br)s1)CCCC2 | 10.1 | -5.7 | 2.8 | 3.9 | 2.0 | 5.1 | ·
Cc1nnc(SCC2=C(C(=O)O)N3C(=O)C(NC(=O)Cn4cnnn4)C3SC2)s1 (stereo not given) | · | -6.0 | · | -1.8 | 5.6 | -5.0 | ·
COc1ccc(-c2nc3c(c(=O)c4ccccc4n3C)c(=O)n2Cc2ccccc2)cc1 | 3.8 | -3.1 | 53.3* | -7.1 | -5.0 | -1.5 | 60.6*
O=C1c2ccccc2C(=O)N1Nc1ccc([N+](=O)[O-])cc1[N+](=O)[O-] | · | -2.4 | · | -0.1 | 0.5 | 2.8 | ·
O=C1NCCCC2c3c(cc(Br)c(O)c3Br)OC12N1CCCCC1 (stereo not given) | 47.4 | -4.8 | 50.1* | 13.0 | -0.1 | 2.6 | 62.8*

Compound activity as filed in PubChem.
